Published values pooled from the literature.
Protocols differ between the studies behind these lines.
Target: Serine/threonine-protein kinase MARK2 (MARK2, Homo sapiens, UniProt Q7KZI7)

| Structure (SMILES) | effect on | mode | method | cells | tested at | quantity | value |
| --- | --- | --- | --- | --- | --- | --- | --- |
| CCN1CCN(Cc2ccc(NC(=O)c3ccc(C)c(Oc4ccnc5[nH]ccc45)c3)cc2C(F)(F)F)CC1 | target engagement in cells | inhibitor | chemoproteomics | Huh-7 | 1 µM | inhibition | -10.4% |
| NS(=O)(=O)c1ccc(CNc2ccnc(Nc3cccc(NC(=O)N4CCCC4)c3)n2)cc1 | enzyme activity | inhibitor | radiometric | – | 1 µM | remaining activity | 115% |
| COc1cc(/C=C/C(=O)CC(=O)/C=C/c2ccc(O)c(OC)c2)ccc1O | enzyme activity | inhibitor | – | – | 1 µM | activity vs control | 78% |
| Cc1ccc(Nc2nccc(N(C)c3ccc4c(C)n(C)nc4c3)n2)cc1S(N)(=O)=O | enzyme activity | inhibitor | – | – | 0.3 µM | inhibition | 27% |
| O=C(NCCCNc1nc(Nc2cccc(NC(=O)N3CCCC3)c2)ncc1C1CC1)C1CCC1 | enzyme activity | inhibitor | radiometric | – | 1 µM | remaining activity | 6% |
| COc1ccc2c(c1)O[C@@H](c1ccc(OC)c(OC)c1)C[C@H]2NC(=O)C1(c2ccc3c(c2)OC(F)(F)O3)CC1 | cell-free assay | – | competition with immobilised ligand | – | 1 µM | remaining binding | 92% |
| Cc1nn(CC(F)(F)F)cc1Nc1nccc(NCCc2cnc[nH]2)n1 | enzyme activity | inhibitor | radiometric | – | 1 µM | remaining activity | 104% |
| O=C1NC(=O)c2cc(Nc3ccc(F)cc3)c(Nc3ccc(F)cc3)cc21 | cell-free assay | – | – | – | 0.5 µM | remaining signal | 98.2% |
| c1ccc(CNc2nc(N3CCOc4ccccc43)nc3c2CCCC3)cc1 | target engagement in cells | inhibitor | chemoproteomics | – | 20 mM | inhibition | -11.2% |
| NS(=O)(=O)c1ccc(CNc2nc(Nc3cccc(NC(=O)N4CCCC4)c3)ncc2C2CC2)cc1 | enzyme activity | inhibitor | radiometric | – | 1 µM | remaining activity | 93% |
| CS(=O)(=O)c1cc(C2(NC(=O)c3cncc4c3cnn4-c3ccc(F)cc3)CC2)ccn1 | cell-free assay | – | competition with immobilised ligand | – | 1 µM | remaining binding | 100% |
| FC(F)(F)Oc1cccc(-c2cnc3ccc(-c4ccncc4)nn23)c1 | enzyme activity | inhibitor | radiometric | – | 1 µM | activity vs control | 106% |
| CN(C(=O)c1ccccc1)c1cc(N(C)c2ccc3c(c2)CCc2ccc(C(=O)NCCN4CCOCC4)cc2C3=O)ccc1F | cell-free assay | – | competition with immobilised ligand | – | 1 µM | remaining binding | 78% |
| CN(C)C1CCN(CC#Cc2nn(C3CCCC3)c3nc(NCc4ccccc4)ncc23)C1 (stereo not drawn) | enzyme activity | inhibitor | FRET | – | 1 µM | inhibition | 3% |
| Cc1c(C(=O)O)cc(-c2ccc(C3CCNCC3)cc2)c2ccc(-c3ccc(C(F)(F)F)cc3)cc12 | binding | – | competition with immobilised ligand | – | 1 µM | remaining binding | 100% |
| FC(F)c1nc2ccccc2n1-c1nc(N2CCOCC2)nc(N2CCOCC2)n1 | enzyme activity | inhibitor | – | – | 10 µM | remaining activity | 87% |
| CC1=C(C#N)C(c2ccc3c(c2)c(NC(=O)c2ccccc2C)nn3C)C(C#N)=C(C)N1 | cell-free assay | – | competition with immobilised ligand | – | 1 µM | remaining binding | 99% |
| O=C(NCCCNc1ccnc(Nc2cccc(NC(=O)N3CCCC3)c2)n1)C1CCC1 | enzyme activity | inhibitor | radiometric | – | 1 µM | remaining activity | 82% |
